Our source for the IC50 and inhibition values is ChEMBL document CHEMBL1777723, “Design, synthesis, and evaluation of bromo-retrochalcone derivatives as protein tyrosine phosphatase 1B inhibitors” (Bioorg Med Chem Lett, 2011).

Experiment [1] concerns the target T1, Tyrosine-protein phosphatase non-receptor type 1 (Homo sapiens, UniProt P18031).
T1 sequence (P18031 whole entry): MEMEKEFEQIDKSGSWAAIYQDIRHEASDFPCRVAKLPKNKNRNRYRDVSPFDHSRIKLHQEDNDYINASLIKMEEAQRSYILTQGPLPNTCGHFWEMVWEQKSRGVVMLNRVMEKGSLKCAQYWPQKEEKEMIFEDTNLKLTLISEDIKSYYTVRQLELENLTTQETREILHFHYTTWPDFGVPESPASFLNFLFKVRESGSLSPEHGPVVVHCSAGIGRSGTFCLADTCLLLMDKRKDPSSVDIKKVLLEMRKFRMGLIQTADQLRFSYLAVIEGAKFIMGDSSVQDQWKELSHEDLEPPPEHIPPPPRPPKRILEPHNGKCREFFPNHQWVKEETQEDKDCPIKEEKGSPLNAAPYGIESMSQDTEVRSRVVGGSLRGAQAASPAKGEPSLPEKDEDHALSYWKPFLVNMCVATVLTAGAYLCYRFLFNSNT
The experiment can be described thus: (§1) Inhibition of recombinant human PTP1B using p-nitrophenyl phosphate as substrate after 30 mins. In a few lines: (§2)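 Reaction buffer: 10 citrate pH […], 0.1 M NaCl, 1 mM EDTA, 1 mM dithiothreitol. Enzyme and sample were added with 50 of 4 mM pNPP substrate stock, incubated 30 min at 37 °C, then quenched with 10 N NaOH.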

The target in experiment [2] is T2, Tyrosine-protein phosphatase non-receptor type 1 (Homo sapiens) (UniProt P18031).
T2 sequence (whole entry): T1 sequence (P18031 whole entry)
Described as §1. The essentials:
as §2

Broadly, the IC50 is the point on the concentration scale where inhibition reaches its midpoint. Regarding `COc1cc(O)c(Br)cc1/C=C/C(=O)c1ccc(N(C)C)cc1`, the half-maximal inhibitory concentration (IC50) in experiment [1] was greater than 30 µM.
As for `C=CCc1cc(C(=O)/C=C/c2cc(Br)c(O)cc2OC)ccc1O`, the inhibition entry in experiment [2] is “Dose-dependent effect”. Also, the IC50 in experiment [1] was 7.1 µM.
On to `COc1cc(O)c(Br)cc1/C=C/C(=O)c1ccc(-n2cccn2)cc1`, for which, in experiment [2], the inhibition entry was “Dose-dependent effect”. For the same molecule, the half-inhibitory concentration (IC50) in experiment [1] is 6 µM.
Taken in the same sequence, the figures for `COc1cc(O)c(Br)cc1/C=C/C(=O)c1ccc(OC(=O)c2ccc(Br)cc2)cc1` were “Dose-dependent effect” and 2.3 µM.
The like results for `COc1cc(O)c(Br)cc1/C=C/C(=O)c1ccc(N2CCCCC2)cc1` were, in that order, “Dose-dependent effect” and 2.6 µM.
Take `COc1cc(O)c(Br)cc1/C=C/C(=O)c1ccc(OCC(=O)O)cc1`: the IC50 in experiment [1] was greater than 30 µM.
As for `C=C(C)C(C)c1cc(C(=O)/C=C/c2cc(Br)c(O)cc2OC)ccc1OC` (stereo unspecified), the inhibition result in experiment [2] is “Dose-dependent effect”. In experiment [1], the IC50 stood at 1.9 µM.
With `COc1cc(O)c(Br)cc1/C=C/C(=O)c1ccc(OC(=O)c2ccc(C(C)(C)C)cc2)cc1`, the inhibition result in experiment [2] was “Dose-dependent effect”. In addition, the IC50 in experiment [1] amounted to 2.4 µM.
With `COc1cc(O)c(Br)cc1/C=C/C(=O)c1ccc(OCc2ccccc2)cc1`, in experiment [2], the inhibition entry is “Dose-dependent effect”. In experiment [1], the IC50 stood at 2.9 µM.
Taken in the same sequence, the figures for `COc1cc(O)c(Br)cc1/C=C/C(=O)c1ccc(OC(=O)c2ccccc2)cc1` were “Dose-dependent effect” and 4.9 µM.
Taken in the same sequence, the figures for `COc1cc(O)c(Br)cc1/C=C/C(=O)c1ccccc1N(C)C` were “Dose-dependent effect” and 13.9 µM.
Taken in the same sequence, the figures for `COc1cc(O)c(Br)cc1/C=C/C(=O)c1cccc(N2CCCCC2)c1` were “Dose-dependent effect” and 4.9 µM.
On to `C=C(C)C(C)c1cc(C(=O)/C=C/c2cc(Br)c(O)cc2OC)ccc1O` (stereo unspecified), for which the inhibition entry in experiment [2] is “Dose-dependent effect”. In addition, the IC50 in experiment [1] was 6.9 µM.
The like results for `COc1cc(O)c(Br)cc1/C=C/C(=O)c1ccc(OS(=O)(=O)c2ccc(C)cc2)cc1` were, in that order, “Dose-dependent effect” and 2.7 µM.
Taken in the same sequence, the figures for `CCCCOc1ccc(C(=O)/C=C/c2cc(Br)c(O)cc2OC)cc1` were “Dose-dependent effect” and 4.2 µM.
On to `C=C(C)[C@H](C)c1cc(/C=C/C(=O)c2ccc(O)cc2)c(OC)cc1O` [LICOCHALCONE E], for which the IC50 in experiment [1] amounted to 20.7 µM.
In the case of `COc1cc(O)c(Br)cc1/C=C/C(=O)c1ccc(OCC=C(C)C)cc1`, the inhibition entry in experiment [2] is “Dose-dependent effect”. Besides, the IC50 in experiment [1] worked out at 3.5 µM.
Taken in the same sequence, the figures for `C=C(C)C(C)c1cc(C(=O)/C=C/c2cc(Br)c(O)cc2OC)ccc1OCC=C(C)C` (stereo unspecified) were “Dose-dependent effect” and 7 µM.
As to `COc1cccc(C(=O)/C=C/c2cc(Br)c(O)cc2OC)c1`, in experiment [2], the inhibition result is “Dose-dependent effect”. Further, the IC50 in experiment [1] is 11.1 µM.
Taken in the same sequence, the figures for `COc1cc(O)c(Br)cc1/C=C/C(=O)c1ccc(OS(C)(=O)=O)cc1` were “Dose-dependent effect” and 18.4 µM.
Taken in the same sequence, the figures for `COc1cc(O)c(Br)cc1/C=C/C(=O)c1ccc(O)cc1` were “Dose-dependent effect” and 13.7 µM.
Taken in the same sequence, the figures for `C=CCN(CC=C)c1ccc(C(=O)/C=C/c2cc(Br)c(O)cc2OC)cc1` were “Dose-dependent effect” and 3.4 µM.
`COc1cc(O)c(Br)cc1/C=C/C(=O)c1ccccc1N1CCCCC1`: the inhibition result in experiment [2] is “Dose-dependent effect”. The IC50 in experiment [1] came to 6.8 µM.
The like results for `COc1cc(O)c(Br)cc1/C=C/C(=O)c1ccc(N2CCOCC2)cc1` were, in that order, “Dose-dependent effect” and 8 µM.
Taken in the same sequence, the figures for `COc1cc(O)c(Br)cc1/C=C/C(=O)c1ccc(OC)c(CC=C(C)C)c1` were “Dose-dependent effect” and 2.9 µM.
The like results for `CCOC(=O)CCCOc1ccc(C(=O)/C=C/c2cc(Br)c(O)cc2OC)cc1` were, in that order, “Dose-dependent effect” and 10.8 µM.
For the molecule `C=C(C)C(C)c1cc(C(=O)/C=C/c2cc(Br)c(OC3CCCCO3)cc2O)ccc1OC` (stereo unspecified), the inhibition result in experiment [2] was “Dose-dependent effect”. In addition, the IC50 in experiment [1] came to 2.9 µM.
Take `C=CCN(CC=C)c1cccc(C(=O)/C=C/c2cc(Br)c(O)cc2OC)c1`: in experiment [2], the inhibition entry is “Dose-dependent effect”. Also, the IC50 in experiment [1] is 4.5 µM.
Taken in the same sequence, the figures for `COc1cc(O)c(Br)cc1/C=C/C(=O)c1ccc(OCCCC(=O)O)cc1` were “Dose-dependent effect” and 30 µM.
As for `COc1cc(O)c(Br)cc1/C=C/C(=O)c1ccc(N)cc1`, the inhibition result in experiment [2] is “Dose-dependent effect”. Further, the IC50 in experiment [1] came out at 6.2 µM.
As to `COc1cc(O)c(Br)cc1/C=C/C(=O)c1cccc(NS(C)(=O)=O)c1`, in experiment [2], the inhibition entry was “Dose-dependent effect”. The IC50 in experiment [1] came to 11.3 µM.
Taken in the same sequence, the figures for `C=C(C)C(C)c1cc(C(=O)/C=C/c2cc(Br)c(O)cc2O)ccc1OC` (stereo unspecified) were “Dose-dependent effect” and 2.6 µM.
Taken in the same sequence, the figures for `COc1ccc(C(=O)/C=C/c2cc(Br)c(O)cc2OC)cc1` were “Dose-dependent effect” and 9.9 µM.
As for `C=CCc1cc(C(=O)/C=C/c2cc(Br)c(O)cc2OC)ccc1OC`, the inhibition result in experiment [2] was “Dose-dependent effect”. For the same molecule, in experiment [1], the IC50 turned out to be 5.3 µM.
Taken in the same sequence, the figures for `CCOC(=O)COc1ccc(C(=O)/C=C/c2cc(Br)c(O)cc2OC)cc1` were “Dose-dependent effect” and 15.2 µM.
Taken in the same sequence, the figures for `COc1cc(O)c(Br)cc1/C=C/C(=O)c1cc2c(cc1N(C)C)OCO2` were “Dose-dependent effect” and 6.3 µM.
Taken in the same sequence, the figures for `COc1cc(O)c(Br)cc1/C=C/C(=O)c1cccc(N(C)C)c1` were “Dose-dependent effect” and 26.4 µM.
In the case of `COc1cc(O)c(Br)cc1/C=C/C(=O)c1ccc(O)c(CC=C(C)C)c1`, the inhibition entry in experiment [2] is “Dose-dependent effect”. Further, in experiment [1], the IC50 is 4.4 µM.
The like results for `C=CCN(CC=C)c1ccccc1C(=O)/C=C/c1cc(Br)c(O)cc1OC` were, in that order, “Dose-dependent effect” and 3.5 µM.
`COc1cc(O)c(Br)cc1/C=C/C(=O)c1cccc(N)c1`: the inhibition entry in experiment [2] is “Dose-dependent effect”. Further, in experiment [1], the IC50 came out at 6.8 µM.
With `C=C(C)C(C)c1cc(C(=O)/C=C/c2cc(Br)c(OC3CCCCO3)cc2OC)ccc1O` (stereo unspecified), the inhibition entry in experiment [2] is “Dose-dependent effect”. Besides, the IC50 in experiment [1] was 10.3 µM.
The like results for `COc1cc(O)c(Br)cc1/C=C/C(=O)c1ccc(NC(=O)c2ccc(C(C)(C)C)cc2)cc1` were, in that order, “Dose-dependent effect” and 3.4 µM.
